Results as given in PubChem BioAssay.
The source made the active and inactive calls.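 How the source made its calls: active means current rise at least 3 SD above the untreated control mean in each of two repeat wells; inactive means the rest.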

target: Potassium voltage-gated channel subfamily KQT member 1 (Homo sapiens) (UniProt P51787); assay: KCNQ1 activators by electrophysiology – IonWorks patch clamp, KCNQ1-CHO cells, orthogonal assay for KCNQ1 potentiator project, confirmation (AID 493184); conditions: automated patch clamp current, at 10 µM
In short: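 assay system = KCNQ1-expressing CHO cells | medium = external bath solution at pH 7.4 | probe or stimulus = 2,000 ms depolarization, -90 to +40 mV | compound dosing = 10 µM final, single point | measured by = automated voltage clamp, amphotericin B perforated patch | measure = percent current increase versus pre-compound level | replication = duplicates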

Chain of Potassium voltage-gated channel subfamily KQT member 1 (Homo sapiens) (P51787 whole entry, looked up): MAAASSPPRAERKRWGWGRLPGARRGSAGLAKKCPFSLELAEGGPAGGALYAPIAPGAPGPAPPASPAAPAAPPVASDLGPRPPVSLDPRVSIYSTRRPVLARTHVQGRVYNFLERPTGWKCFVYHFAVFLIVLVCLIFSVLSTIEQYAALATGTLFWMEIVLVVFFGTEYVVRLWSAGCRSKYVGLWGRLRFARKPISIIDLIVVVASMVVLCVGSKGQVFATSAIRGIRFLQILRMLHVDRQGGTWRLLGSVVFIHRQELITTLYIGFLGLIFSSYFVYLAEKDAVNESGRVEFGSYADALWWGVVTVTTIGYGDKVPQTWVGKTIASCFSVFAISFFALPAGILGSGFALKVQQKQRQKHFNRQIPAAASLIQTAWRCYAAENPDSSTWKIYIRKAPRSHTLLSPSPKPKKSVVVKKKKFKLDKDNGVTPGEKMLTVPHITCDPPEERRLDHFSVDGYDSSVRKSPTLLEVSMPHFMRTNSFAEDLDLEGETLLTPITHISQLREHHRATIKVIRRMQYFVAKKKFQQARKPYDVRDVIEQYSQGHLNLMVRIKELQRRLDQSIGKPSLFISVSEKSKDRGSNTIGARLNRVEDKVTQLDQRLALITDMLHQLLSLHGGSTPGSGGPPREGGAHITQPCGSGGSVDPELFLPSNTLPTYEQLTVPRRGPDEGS

outcome, inactive:
CCC1CCCCN1S(=O)(=O)c1ccc(NC(=O)c2cccnc2)cc1 (centres undefined)
S=C(Nc1ccc(Br)cc1)N1CCn2cccc2C1c1cccnc1 (centres undefined)
COc1cccc(C(=O)COc2ccc(NC(=O)c3ccccc3)cc2)c1
O=C(O)c1ccc2c(c1)C(=O)N(c1ccc(Cl)cn1)C2=O
CN(C(=O)c1cc(COc2c(F)cccc2F)on1)C1CCOC1 (centres undefined)
COc1cccc(/C=N/NC(=O)C(C)n2nc(C)c([N+](=O)[O-])c2C)c1O (centres undefined)
Cc1cc(C)c(NC(=O)CN2C(=O)NC3(CCCc4ccccc43)C2=O)c(Cl)c1 (centres undefined)
CN(CCCNC(=O)CSc1cc(=O)n(C)c2ccc(Cl)cc12)Cc1ccccc1
Cc1ccccc1NC(=S)NNC(=O)c1csc2c1CCC(C)C2 (centres undefined)
CCC(O)(CC)C(=O)NN(C(=O)CCl)c1ccccc1
S=c1sc2c(Cl)ncnc2n1-c1ccccc1
COc1cccc(C(=O)Nc2nc(-c3ccccc3)c(-c3ccccc3)o2)c1
Cc1ccc(Cc2c[nH]c(=S)s2)cc1
COc1ccc(-n2c(=S)[nH]c3c(oc4ccccc43)c2=O)cc1
O=C(O)CSc1c2c(nc3cc(C(=O)Nc4cccc(C(F)(F)F)c4)ccc13)CCC2
CCOC(=O)c1sc(NN=C(C(=O)OC)C(=O)OC)c(C(=O)OCC)c1C
Cc1ccc(-c2csc3ncnc(SCc4ccc(C(=O)O)cc4)c23)cc1
CC(C)[N+]1(C)[C@@H]2CC[C@H]1CC(OC(=O)C(CO)c1ccccc1)C2 (some centres undefined)
C/C(=N\NC(=O)C(C)Sc1ccccc1)c1ccc([N+](=O)[O-])cc1 (centres undefined)
COCCOC(=O)N/C=C\c1nc2ccccc2c(=O)[nH]1
COc1ccc2nc(N3C(=O)/C(=C/c4ccccc4)NC3=S)sc2c1
O=C(CSc1nc(=O)n2ccccc2n1)NCc1ccccc1
O=C(NC(=S)Nc1ccc(N2CCOCC2)c(Cl)c1)c1sc2ccccc2c1Cl
CC(=O)O[C@H]1CSC[C@H]1NC(=O)c1ccccc1
COc1ccc(C(=O)NNC(=O)C(=O)Nc2ccc(C)cc2)cc1
COc1ccccc1-n1cnc2cc(NCc3ccco3)ccc21
CCc1ccc2[nH]c(O)c(N=Nc3nc(-c4ccccc4)cs3)c2c1
O=S(=O)(CC(CN1CCCC1)N1CCCC1)c1ccc2ccccc2c1 (centres undefined)
C=CCn1c(O)c(N=NC(=S)Nc2cccc(OC)c2)c2ccccc21
CSc1nccc(-c2nn(-c3ccc(C)cc3)ccc2=O)n1
CCN1c2ccccc2-c2nc3ccccc3n2C1c1cccnc1 (centres undefined)
COC(=O)c1ccc(/C=C/c2ccc3cccc(OC)c3n2)cc1
CCSc1nc2c(sc3ccccc32)c(=O)n1C(C)C
COc1ccc(NC(=O)C(=O)NNC(=O)c2cccs2)cc1
CCCn1c(NC(=O)CN2C(=O)NC3(CCCC3)C2=O)nc2ccccc21
COc1ccc(C2NC(c3ccc(OC)c(OC)c3OC)C(C)C(=O)C2C)c(OC)c1OC (centres undefined)
COC(=O)c1sc(-c2ccccc2)cc1NC(=O)C1CC1
CN1C(=O)C2(Oc3ccccc3C3CC(c4ccccc4)=NN32)c2ccccc21 (centres undefined)
O=C1c2cccc3cccc(c23)C(=O)N1c1cccc(O)c1
